{
  "source": "ChEMBL document CHEMBL5696442",
  "about": "“Discovery of type II inhibitors of TGFβ-activated kinase 1 (TAK1) and mitogen-activated protein kinase kinase kinase kinase 2 (MAP4K2)” (J Med Chem, 2015)",
  "key": {"[1]": {"molecular_target": "MAP kinase-activated protein kinase 5 (Homo sapiens) (UniProt Q8IW41)", "assay": "Inhibition of MAPKAPK5 (unknown origin) at 10 uM by Ambit Kinomescan binding assay"}, "[2]": {"molecular_target": "Tyrosine-protein kinase ABL1 (Homo sapiens, UniProt P00519)", "assay": "Inhibition of ABL1 (unknown origin) at 10 uM by Ambit Kinomescan binding assay relative to control; values are per cent of control"}, "[3]": {"molecular_target": "Phosphatidylinositol 4-kinase beta (Homo sapiens) (UniProt Q9UBF8)", "sequence (Q9UBF8 2-816 limits assumed)": "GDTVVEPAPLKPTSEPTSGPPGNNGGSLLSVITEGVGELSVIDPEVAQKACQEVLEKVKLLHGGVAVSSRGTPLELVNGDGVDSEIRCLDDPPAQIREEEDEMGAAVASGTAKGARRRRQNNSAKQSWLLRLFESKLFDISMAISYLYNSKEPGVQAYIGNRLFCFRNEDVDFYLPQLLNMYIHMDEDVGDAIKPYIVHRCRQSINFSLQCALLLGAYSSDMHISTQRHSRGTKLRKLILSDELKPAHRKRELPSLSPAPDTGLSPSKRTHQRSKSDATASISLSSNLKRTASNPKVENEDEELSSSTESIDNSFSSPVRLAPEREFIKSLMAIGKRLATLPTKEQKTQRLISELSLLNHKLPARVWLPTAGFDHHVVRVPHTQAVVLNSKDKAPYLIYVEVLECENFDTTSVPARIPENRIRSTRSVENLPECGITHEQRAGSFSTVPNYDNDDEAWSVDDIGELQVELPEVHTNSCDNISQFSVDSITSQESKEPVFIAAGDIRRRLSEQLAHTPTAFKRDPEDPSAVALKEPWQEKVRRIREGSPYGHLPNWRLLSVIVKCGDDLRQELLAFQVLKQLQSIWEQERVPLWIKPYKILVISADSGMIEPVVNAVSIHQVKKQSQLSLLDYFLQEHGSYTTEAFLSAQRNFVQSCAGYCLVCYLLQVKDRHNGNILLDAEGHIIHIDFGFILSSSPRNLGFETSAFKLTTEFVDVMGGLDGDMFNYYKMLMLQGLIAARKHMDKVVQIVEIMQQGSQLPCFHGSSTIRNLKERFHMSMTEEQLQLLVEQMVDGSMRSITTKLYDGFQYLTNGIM", "assay": "Inhibition of PI4KB ATP labeling site harbouring VPHTQAVVLNSKDK in human Huh-7 cell lysate at 1 uM by KiNativ Profiling analysis relative to control", "type": "subcellular"}, "[4]": {"molecular_target": "Ribosomal protein S6 kinase alpha-1 (Homo sapiens) (UniProt Q15418)", "sequence (Q15418 whole entry, the tested form may be a part)": "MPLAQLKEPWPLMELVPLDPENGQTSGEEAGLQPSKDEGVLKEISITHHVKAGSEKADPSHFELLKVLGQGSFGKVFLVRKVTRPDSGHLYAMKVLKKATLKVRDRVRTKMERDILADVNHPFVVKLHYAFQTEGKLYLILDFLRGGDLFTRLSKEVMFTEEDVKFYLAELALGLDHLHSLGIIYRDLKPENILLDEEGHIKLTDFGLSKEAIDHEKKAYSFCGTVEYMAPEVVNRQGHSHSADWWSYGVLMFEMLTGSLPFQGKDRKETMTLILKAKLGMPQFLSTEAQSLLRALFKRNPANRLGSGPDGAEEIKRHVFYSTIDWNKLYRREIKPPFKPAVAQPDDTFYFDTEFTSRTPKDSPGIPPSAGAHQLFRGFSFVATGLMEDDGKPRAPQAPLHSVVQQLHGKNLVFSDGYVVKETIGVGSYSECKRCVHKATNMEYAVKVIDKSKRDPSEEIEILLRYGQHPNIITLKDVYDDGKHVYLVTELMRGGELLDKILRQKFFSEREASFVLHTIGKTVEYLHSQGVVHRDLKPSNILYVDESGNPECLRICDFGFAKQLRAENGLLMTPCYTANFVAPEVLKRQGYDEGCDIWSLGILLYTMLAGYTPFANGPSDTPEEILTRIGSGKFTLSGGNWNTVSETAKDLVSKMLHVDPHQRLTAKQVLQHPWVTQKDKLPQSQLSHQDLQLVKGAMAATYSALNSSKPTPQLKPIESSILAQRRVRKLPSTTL", "assay": "Inhibition of RSK1 domain2 ACT labeling site in human Huh-7 cell lysate at 1 uM by KiNativ Profiling analysis relative to control", "type": "subcellular"}, "[5]": {"molecular_target": "Serine/threonine-protein kinase WNK3 (Homo sapiens) (UniProt Q9BYP7)", "sequence (Q9BYP7 whole entry)": "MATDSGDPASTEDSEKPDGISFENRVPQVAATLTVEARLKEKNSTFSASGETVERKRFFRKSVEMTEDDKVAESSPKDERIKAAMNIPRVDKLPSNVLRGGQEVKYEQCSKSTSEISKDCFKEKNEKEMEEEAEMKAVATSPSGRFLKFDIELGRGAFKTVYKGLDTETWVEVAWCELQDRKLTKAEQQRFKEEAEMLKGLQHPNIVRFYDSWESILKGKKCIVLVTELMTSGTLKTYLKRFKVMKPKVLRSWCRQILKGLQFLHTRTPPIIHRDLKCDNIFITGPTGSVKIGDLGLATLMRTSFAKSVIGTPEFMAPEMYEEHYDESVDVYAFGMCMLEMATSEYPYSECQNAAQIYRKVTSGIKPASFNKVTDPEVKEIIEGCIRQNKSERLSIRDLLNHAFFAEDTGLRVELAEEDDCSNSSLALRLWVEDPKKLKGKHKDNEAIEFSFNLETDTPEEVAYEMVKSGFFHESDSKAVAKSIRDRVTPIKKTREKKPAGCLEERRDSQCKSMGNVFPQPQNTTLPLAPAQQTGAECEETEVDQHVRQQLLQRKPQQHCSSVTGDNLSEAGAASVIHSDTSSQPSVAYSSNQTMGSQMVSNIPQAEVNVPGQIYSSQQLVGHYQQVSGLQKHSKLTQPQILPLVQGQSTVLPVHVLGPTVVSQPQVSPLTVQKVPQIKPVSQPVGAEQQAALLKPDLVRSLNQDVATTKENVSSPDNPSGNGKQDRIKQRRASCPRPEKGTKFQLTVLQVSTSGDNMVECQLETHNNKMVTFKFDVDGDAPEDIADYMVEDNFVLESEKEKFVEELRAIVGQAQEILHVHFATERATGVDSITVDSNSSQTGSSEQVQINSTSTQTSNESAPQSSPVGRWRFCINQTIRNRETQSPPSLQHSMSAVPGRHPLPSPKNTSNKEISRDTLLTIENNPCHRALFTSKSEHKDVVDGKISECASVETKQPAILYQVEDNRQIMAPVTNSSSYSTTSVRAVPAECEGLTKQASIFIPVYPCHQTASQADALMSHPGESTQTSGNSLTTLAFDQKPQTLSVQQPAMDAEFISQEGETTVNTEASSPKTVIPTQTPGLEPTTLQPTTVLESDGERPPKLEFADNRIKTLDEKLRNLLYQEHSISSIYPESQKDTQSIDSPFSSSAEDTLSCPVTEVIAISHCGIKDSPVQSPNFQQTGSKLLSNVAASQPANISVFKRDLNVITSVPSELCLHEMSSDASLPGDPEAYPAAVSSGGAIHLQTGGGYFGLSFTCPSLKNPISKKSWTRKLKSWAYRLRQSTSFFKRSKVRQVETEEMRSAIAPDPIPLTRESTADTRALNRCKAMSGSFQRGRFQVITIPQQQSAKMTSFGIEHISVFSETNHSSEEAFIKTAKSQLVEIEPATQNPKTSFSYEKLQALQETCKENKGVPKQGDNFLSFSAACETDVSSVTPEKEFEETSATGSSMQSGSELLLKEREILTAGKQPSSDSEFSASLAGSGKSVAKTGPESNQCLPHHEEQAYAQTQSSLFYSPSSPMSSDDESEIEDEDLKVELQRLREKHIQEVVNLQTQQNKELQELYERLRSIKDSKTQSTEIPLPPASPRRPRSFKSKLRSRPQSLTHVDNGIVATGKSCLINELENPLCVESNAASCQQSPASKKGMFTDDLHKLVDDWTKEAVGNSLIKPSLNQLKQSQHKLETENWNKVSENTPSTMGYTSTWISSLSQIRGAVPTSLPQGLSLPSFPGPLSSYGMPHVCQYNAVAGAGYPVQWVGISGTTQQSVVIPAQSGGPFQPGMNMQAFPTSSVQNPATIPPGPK", "assay": "Inhibition of Wnk3 Lys2 labeling site in human Huh-7 cell lysate at 1 uM by KiNativ Profiling analysis relative to control", "type": "subcellular"}, "[6]": {"molecular_target": "ALK tyrosine kinase receptor (Homo sapiens) (UniProt Q9UM73)", "assay": "Inhibition of ALK (unknown origin) at 1 uM by Ambit Kinomescan binding assay relative to control"}, "[7]": {"molecular_target": "Cyclin-dependent kinase 18 (Homo sapiens) (UniProt Q07002)", "sequence (Q07002 whole entry)": "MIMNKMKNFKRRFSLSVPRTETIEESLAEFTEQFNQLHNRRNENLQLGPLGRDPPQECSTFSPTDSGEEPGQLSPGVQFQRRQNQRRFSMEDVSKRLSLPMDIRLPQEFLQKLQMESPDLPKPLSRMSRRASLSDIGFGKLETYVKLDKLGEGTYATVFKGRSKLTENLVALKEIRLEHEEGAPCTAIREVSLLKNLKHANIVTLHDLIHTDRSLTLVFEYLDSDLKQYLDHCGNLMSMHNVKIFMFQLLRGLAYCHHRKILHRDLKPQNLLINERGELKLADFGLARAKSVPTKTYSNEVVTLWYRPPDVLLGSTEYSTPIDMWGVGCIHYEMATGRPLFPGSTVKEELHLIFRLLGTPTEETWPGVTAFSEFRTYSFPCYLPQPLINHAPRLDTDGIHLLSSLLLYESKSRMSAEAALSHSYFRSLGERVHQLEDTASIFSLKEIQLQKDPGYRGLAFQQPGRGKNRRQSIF", "assay": "Inhibition of PCTK3 (unknown origin) at 1 uM by Ambit Kinomescan binding assay relative to control", "summary_of_the_method": "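In vitro ATP-site competition binding assay against a panel of over 420 kinases (KinomeScan), with compound tested at 10 or 1 μM.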"}, "[8]": {"molecular_target": "RAC-beta serine/threonine-protein kinase (Homo sapiens) (UniProt P31751)", "assay": "Inhibition of AKT2 ATP Loop labeling site in human A-375 cells at 5 uM by KiNativ Profiling analysis relative to control", "type": "cell-based"}, "[9]": {"molecular_target": "Casein kinase I isoform delta (Homo sapiens) (UniProt P48730)", "assay": "Inhibition of CK1delta Lys2 labeling site in human A-375 cells at 5 uM by KiNativ Profiling analysis relative to control", "type": "cell-based"}, "[10]": {"molecular_target": "Serine/threonine-protein kinase 24 (Homo sapiens) (UniProt Q9Y6E0)", "sequence (Q9Y6E0 whole entry, looked up)": "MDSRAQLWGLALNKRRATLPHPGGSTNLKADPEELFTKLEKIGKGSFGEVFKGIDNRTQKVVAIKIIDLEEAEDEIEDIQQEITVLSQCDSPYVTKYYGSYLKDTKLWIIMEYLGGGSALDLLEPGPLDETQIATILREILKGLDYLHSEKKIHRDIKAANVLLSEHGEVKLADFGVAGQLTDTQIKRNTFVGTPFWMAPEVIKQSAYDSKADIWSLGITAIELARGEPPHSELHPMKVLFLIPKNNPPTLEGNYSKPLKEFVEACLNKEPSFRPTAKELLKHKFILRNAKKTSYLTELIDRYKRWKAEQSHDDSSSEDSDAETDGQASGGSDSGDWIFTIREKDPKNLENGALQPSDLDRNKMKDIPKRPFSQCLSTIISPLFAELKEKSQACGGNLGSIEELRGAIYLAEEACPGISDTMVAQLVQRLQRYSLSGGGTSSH", "assay": "Inhibition of MST3 Lys2 labeling site harbouring IHRDIKAANVLLSEHGEVK in human A-375 cells at 5 uM by KiNativ Profiling analysis relative to control", "type": "cell-based"}, "[11]": {"molecular_target": "T1, Phosphatidylinositol 4,5-bisphosphate 3-kinase catalytic subunit delta isoform (Homo sapiens) (UniProt O00329)", "T1 sequence (whole entry)": "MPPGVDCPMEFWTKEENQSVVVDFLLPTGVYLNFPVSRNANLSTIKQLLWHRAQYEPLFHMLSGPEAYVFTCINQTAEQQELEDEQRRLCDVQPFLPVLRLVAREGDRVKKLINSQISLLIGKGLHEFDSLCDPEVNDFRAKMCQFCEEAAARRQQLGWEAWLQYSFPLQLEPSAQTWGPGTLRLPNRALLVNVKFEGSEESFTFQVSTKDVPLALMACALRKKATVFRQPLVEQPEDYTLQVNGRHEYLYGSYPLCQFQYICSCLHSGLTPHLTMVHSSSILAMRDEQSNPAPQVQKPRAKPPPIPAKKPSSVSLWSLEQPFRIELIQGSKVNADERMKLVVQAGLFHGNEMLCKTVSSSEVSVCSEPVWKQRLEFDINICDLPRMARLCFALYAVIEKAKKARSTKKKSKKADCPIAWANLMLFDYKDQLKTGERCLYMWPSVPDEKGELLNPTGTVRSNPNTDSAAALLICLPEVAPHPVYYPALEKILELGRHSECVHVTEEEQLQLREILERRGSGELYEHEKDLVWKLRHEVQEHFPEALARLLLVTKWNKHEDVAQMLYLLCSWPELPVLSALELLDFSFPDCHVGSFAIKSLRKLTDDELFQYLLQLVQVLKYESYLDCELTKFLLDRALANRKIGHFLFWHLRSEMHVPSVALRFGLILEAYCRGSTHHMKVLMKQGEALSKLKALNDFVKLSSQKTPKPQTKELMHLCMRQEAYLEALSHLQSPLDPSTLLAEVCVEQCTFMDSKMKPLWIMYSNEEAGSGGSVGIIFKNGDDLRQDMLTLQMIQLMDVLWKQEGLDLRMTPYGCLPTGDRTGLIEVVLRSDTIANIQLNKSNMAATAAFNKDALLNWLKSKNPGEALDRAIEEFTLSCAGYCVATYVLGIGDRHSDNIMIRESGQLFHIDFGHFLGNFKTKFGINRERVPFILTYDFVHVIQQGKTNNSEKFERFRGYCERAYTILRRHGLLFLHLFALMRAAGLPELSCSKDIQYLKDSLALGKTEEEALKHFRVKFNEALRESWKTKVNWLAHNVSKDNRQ", "assay": "Inhibition of PIK3CD ATP labeling site in human A-375 cells at 0.5 uM by KiNativ Profiling analysis relative to control", "type": "cell-based"}, "[12]": {"molecular_target": "Mitogen-activated protein kinase kinase kinase 4 (Homo sapiens) (UniProt Q9Y6R4)", "assay": "Inhibition of MAP3K4 Lys2 labeling site in human A-375 cells at 0.05 uM by KiNativ Profiling analysis relative to control", "type": "cell-based"}, "[13]": {"molecular_target": "Tyrosine-protein kinase Fes/Fps (Homo sapiens, UniProt P07332)", "sequence (P07332 whole entry)": "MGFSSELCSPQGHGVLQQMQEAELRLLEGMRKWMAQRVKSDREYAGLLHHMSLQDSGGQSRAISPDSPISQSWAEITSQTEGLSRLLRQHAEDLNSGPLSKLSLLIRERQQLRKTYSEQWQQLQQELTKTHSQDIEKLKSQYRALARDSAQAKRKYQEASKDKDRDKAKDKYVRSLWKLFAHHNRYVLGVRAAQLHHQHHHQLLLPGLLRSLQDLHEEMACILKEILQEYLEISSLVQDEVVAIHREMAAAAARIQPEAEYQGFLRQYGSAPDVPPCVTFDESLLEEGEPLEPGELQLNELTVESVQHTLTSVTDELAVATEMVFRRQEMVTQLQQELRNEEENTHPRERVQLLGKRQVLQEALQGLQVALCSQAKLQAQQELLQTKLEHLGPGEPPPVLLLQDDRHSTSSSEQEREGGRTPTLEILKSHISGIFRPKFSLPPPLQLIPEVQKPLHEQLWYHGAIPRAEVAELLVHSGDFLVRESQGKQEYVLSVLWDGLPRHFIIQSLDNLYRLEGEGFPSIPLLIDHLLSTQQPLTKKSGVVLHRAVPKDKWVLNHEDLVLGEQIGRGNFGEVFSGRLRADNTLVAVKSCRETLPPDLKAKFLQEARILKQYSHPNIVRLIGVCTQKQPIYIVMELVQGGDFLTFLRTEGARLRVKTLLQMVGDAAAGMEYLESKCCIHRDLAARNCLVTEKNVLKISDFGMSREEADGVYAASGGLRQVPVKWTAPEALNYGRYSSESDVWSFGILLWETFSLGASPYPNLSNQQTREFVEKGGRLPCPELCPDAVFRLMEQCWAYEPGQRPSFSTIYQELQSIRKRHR", "assay": "Inhibition of FES (unknown origin) at 1 uM by Ambit Kinomescan binding assay relative to control; values are per cent of control"}, "[14]": {"test_system": "Receptor-type tyrosine-protein kinase FLT3 (Homo sapiens), P36888 [D835H]", "assay": "Inhibition of FLT3 D835H mutant (unknown origin) at 1 uM by Ambit Kinomescan binding assay relative to control; values are per cent of control"}},
  "note": "Active and inactive are the calls of the source. The rule behind the calls is not given here.",
  "data": [
    {"smiles": "CCN1CCN(Cc2ccc(NC(=O)c3ccc(C)c(Oc4ccnc5[nH]ccc45)c3)cc2C(F)(F)F)CC1", "values": [
      {"measurement": "inhibition", "setting": "[1]", "value": "inactive"},
      {"measurement": "percent of control", "setting": "[2]", "value": 0.1, "unit": "%"}
    ]},
    {"smiles": "CNc1cc(Oc2cc(C(=O)Nc3cc(N4CCN(C)CC4)cc(C(F)(F)F)c3)ccc2C)ncn1", "values": [
      {"measurement": "inhibition", "setting": "[3]", "value": 1.9, "unit": "%"},
      {"measurement": "inhibition", "setting": "[4]", "value": 1.9, "unit": "%"},
      {"measurement": "inhibition", "setting": "[5]", "value": 2.7, "unit": "%"}
    ]},
    {"smiles": "CCN1CCN(Cc2ccc(NC(=O)c3ccc(C)c(/C=C/c4cnc5[nH]ccc5c4OC)c3)cc2C(F)(F)F)CC1", "values": [
      {"measurement": "inhibition", "setting": "[6]", "value": 80, "unit": "%"},
      {"measurement": "inhibition", "setting": "[7]", "value": 84, "unit": "%"},
      {"measurement": "inhibition", "setting": "[8]", "value": 13.3, "unit": "%"},
      {"measurement": "inhibition", "setting": "[9]", "value": 1.4, "unit": "%"},
      {"measurement": "inhibition", "setting": "[10]", "value": -0.1, "unit": "%"},
      {"measurement": "inhibition", "setting": "[11]", "value": 4.2, "unit": "%"},
      {"measurement": "inhibition", "setting": "[12]", "value": -0.6, "unit": "%"},
      {"measurement": "residual activity", "setting": "[13]", "value": 6.8, "unit": "%"},
      {"measurement": "residual activity", "setting": "[14]", "value": 2.6, "unit": "%"}
    ]}
  ]
}
